Compound activity as filed in PubChem.
This is a sample that favours compounds with a hit; in the whole collection about 4.2% have one here.
OX1R antag-1 = antagonists of human orexin 1 receptor. 330,000 tested, 0.43% active. O43613. CHO/OX1R cells, Fluo-8 calcium fluorescence, orexin A. inhibition, % at 5 µM;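 active means inhibition above its plate's threshold, mean inhibition of all tested compounds on the plate plus 3 SD, cut at about 37% in these data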;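 further: 0% = orexin A challenge wells and 100% = SB-334867-A antagonist wells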
TAAR1 antagonist = antagonists of human TAAR1 | AID 624466 | inhibition, % at 3 µM | Q96RJ0 | 360,000 tested, 1.5% active | CHO RD-HGA16 TAAR1, Fluo-8 calcium fluorescence, antagonist;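 active means inhibition above a per-plate cutoff, the mean inhibition of test compounds on that plate plus 3 SD, cut at about 49% in these data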;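 further: 0% = DMSO plus EC80 beta-PEA response and 100% = DMSO alone without agonist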
Target sequence (Q96RJ0 whole entry, looked up): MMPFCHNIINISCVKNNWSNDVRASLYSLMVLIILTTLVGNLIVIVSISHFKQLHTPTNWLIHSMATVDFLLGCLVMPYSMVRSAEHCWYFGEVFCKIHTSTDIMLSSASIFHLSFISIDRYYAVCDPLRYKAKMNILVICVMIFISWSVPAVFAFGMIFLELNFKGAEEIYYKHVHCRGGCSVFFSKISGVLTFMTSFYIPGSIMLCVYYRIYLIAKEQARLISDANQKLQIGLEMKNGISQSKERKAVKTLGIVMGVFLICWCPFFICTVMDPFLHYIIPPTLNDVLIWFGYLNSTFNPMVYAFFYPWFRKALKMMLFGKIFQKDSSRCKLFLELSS
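Test system – hTAAR1-expressing CHO RD-HGA16 cells, Gα16-coupled · Reagent – β-PEA at EC80 concentration, post-compound challenge · Compound dosing – 3 µM, single point · Timing – 140 s kinetic read after compound, 140 s after agonist · Detection – Fluo-8 intracellular calcium dye fluorescence, real-time kinetic reads · Control set – DMSO and EC80 PEA controls · Repeats – n of 1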
CHO parental Ca = counter-screen: ATP calcium response change in parental CHO cells; parental CHO-K1, ATP-induced calcium, Fluo-8 fluorescence; inhibition, % at 5.6 µM; 330,000 tested, 0.63% active; AID 463079;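 active means inhibition above that plate's mean sample inhibition plus 3 SD, cut at about 26% in these data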;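 further: 0% = ATP-challenged DMSO wells and 100% = DMSO wells without ATP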
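material = parental CHO cells | also added = ATP as calcium-mobilizing challenge | dosing = single point at 5.6 µM | detection = intracellular calcium via Fluo-8 no-wash fluorescent dye | read-out = % inhibition | benchmarks = low control ATP plus DMSO, high control DMSO only | repeats = one well per compound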
GalR3 antag = antagonists of human GalR3. HEK293 GalR3-CNG cAMP membrane potential fluorescence; galR3 body fused to GalR1 C-terminus. inhibition, % at 3 µM. 360,000 tested, 0.44% active. O60755;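 active means inhibition above the screen-wide average plus 3 SD, cut at about 13% in these data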;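 further: forskolin and galanin both at EC90 stimulate the cells; cAMP rise reported by CNG channel membrane potential dye signal; 0% = forskolin plus galanin with DMSO and 100% = forskolin alone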
Target sequence (O60755 1-299 limits assumed): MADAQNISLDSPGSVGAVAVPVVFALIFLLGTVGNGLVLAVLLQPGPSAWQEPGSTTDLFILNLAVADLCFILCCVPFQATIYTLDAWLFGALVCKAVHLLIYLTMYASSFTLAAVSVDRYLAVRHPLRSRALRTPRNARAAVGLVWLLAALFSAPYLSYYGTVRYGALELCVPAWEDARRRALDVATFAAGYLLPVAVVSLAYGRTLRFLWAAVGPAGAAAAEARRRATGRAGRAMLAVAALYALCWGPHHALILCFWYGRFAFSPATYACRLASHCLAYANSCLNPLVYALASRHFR
OX1R antag-2 = OX1R (human) antagonism; O43613; OX1R-expressing cells, FRET antagonist read-out; inhibition, % at 6.6 µM; 330,000 tested, 1.8% active; in the data active means inhibition mostly above about 38%, no sharp cut-off; inactive means mostly below about 40%;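 further: 0% = agonist challenge alone and 100% = reference antagonist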
TAAR1 agonist = agonists of human TAAR1; Q96RJ0; CHO RD-HGA16 TAAR1, Fluo-8 calcium fluorescence; vehicle wells 0%, saturating PEA agonist 100%; activation, % at 3 µM; 360,000 tested, 0.99% active; AID 624467;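 active means activation above the mean activation of all test compounds in the run plus 3 SD, cut at about 38% in these data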
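System: CHO RD-HGA16 cells carrying human TAAR1 plus Gα16; Incubation: 17-24 h seeding, 75 min 37 °C dye, 30 min RT; Measured by: Fluo-8 fluorescence, 5 s baseline then 140 s kinetic read; Control set: DMSO and PEA EC100; Replication: single well for each compound.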
GalR3 conf = confirmation of human galanin receptor 3 antagonists; shares compounds with GalR3 antag; HEK293 GalR3 CNG cAMP biosensor, membrane potential fluorescence; galR3 fused to GalR1 carboxy tail; challenged with forskolin and galanin at EC90; inhibition, % at 3 µM; 1,600 tested, 59% active;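 active means inhibition above the primary screen's cutoff, the mean inhibition of all screened compounds plus 3 SD, cut at about 13% in these data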;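 further: 0% = forskolin plus galanin and 100% = forskolin alone with DMSO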
HEK-CNG parental = counter-screen for GalR3 antagonists: nonspecific agonists in parental HEK-CNG cells | shares compounds with GalR3 antag | HEK293-CNG parental cells, cAMP membrane potential fluorescence; normalised: DMSO wells 0%, forskolin wells 100% | activation, % at 3 µM | 1,600 tested, 10% active; in the data active means activation above about 1.3%
* marks the source's active call; other numbers are inactive results; · = not tested or not shown.

SMILES	OX1R antag-1	TAAR1 antagonist	CHO parental Ca	GalR3 antag	OX1R antag-2	TAAR1 agonist	GalR3 conf	HEK-CNG parental
N#CC(C#N)=C(Nc1ccc(F)cc1)SCc1cccc(Br)c1	36	30	70*	92*	56	6	100*	0
COc1cc(CC(=O)Nc2ccc3nc(C)sc3c2)cc(OC)c1OC	-9	-10	-6	-2	11	14	·	·
CCOc1ccccc1Nc1cc2n(c(=O)n1)CCc1cc(OC)c(OC)cc1-2	-38	2	-19	53*	16	4	67*	1
COc1ccc(-c2nc(C#N)c(NCc3ccc(C)cc3)o2)cc1OC	-24	-12	-29	23*	12	4	20*	0
CCOc1cccc2cc(-c3nnc(NCc4ccc5c(c4)OCO5)s3)c(=O)oc12	-8	9	-8	-3	12	0	·	·
Cc1cc(OCC(=O)NC2CC(C)(C)NC(C)(C)C2)c2c(C)cc(=O)oc2c1	-5	-16	-11	·	13	2	-2	0
O=C(NC(Nc1nc2ccc([N+](=O)[O-])cc2s1)(C(F)(F)F)C(F)(F)F)c1cccnc1	-2	-32	6	52*	59*	17	85*	1
Cc1nc2ccc(NC(=O)c3cc(S(=O)(=O)N(C)c4ccccc4)ccc3Cl)cc2s1	14	29	39	78*	40	6	112*	-1
COc1ccc(-c2noc(CCC(=O)NCC3CCN(Cc4cccc(C)c4)CC3)n2)cc1	-10	-3	-8	-5	11	6	·	·
O=C(COc1ccc2ccccc2c1)Nc1ccncc1	53*	15	67*	66*	62	11	73*	0
Cc1ccccc1C(=O)Nc1cccc(C(=O)N/N=C/c2ccc3c(c2)OCO3)c1	-16	26	-8	-11	28	6	·	·
N#Cc1nc(N2CCCC2)nc(N2CCCC2)n1	-14	0	-13	98*	9	16	112*	0
CCN(CC)S(=O)(=O)c1ccc(N2CCOCC2)c(NC(=O)CC(C)(C)C)c1	-29	-12	-18	-3	5	4	·	·
O=C(Nc1ccc2ncccc2c1)c1ccccc1Br	-11	·	-11	·	11	·	·	·
CC1(O)C(=O)C2(C)C=CC1C1C(=O)N(c3ccccc3)C(=O)C12 (stereo not drawn)	·	-6	·	-1	·	1	·	·
CC(C)c1csc(CN2CCC(CO)(Cc3cccc(F)c3)CC2)n1	-29	-12	-8	13*	36	3	-2	0
Cc1cccc(-n2c(Cn3nc(C)c([N+](=O)[O-])c3C)n[nH]c2=S)c1	-5	-1	-1	17*	8	7	5	0
Cc1cc(C(=O)CSc2nc(N)cc(=O)[nH]2)c(C)n1-c1ccc(OC(F)F)cc1	19	-3	38*	14*	20	-1	98*	0
CCCCOc1ccc(C(=O)NC)cc1	-16	8	-2	2	9	-3	·	·
O=C(Nc1nc2c(s1)CCCC2)c1ccc2ncsc2c1	-14	-15	-4	1	39	3	·	·
COc1ccc(CCN2C(=O)CSC2=Nc2ccc(C(C)C)cc2)cc1OC	20	46	29*	84*	4	22	96*	0
Cc1ccsc1/C=N/NC(=S)NCc1ccccc1	-24	-25	-21	-8	27	2	·	·
COc1ccc(/C=C2\SC(=O)N(CCC(=O)Nc3ccccc3)C2=O)cc1OC	-24	4	-4	0	4	0	·	·
O=C(O)[C@@H](O)[C@H](O)C(=O)O	-3	-7	-6	·	17	1	·	·
Cc1cccc(NC(=O)CN2C(=O)S/C(=C\c3ccc(O)c([N+](=O)[O-])c3)C2=O)c1	-9	-27	-11	-1	44	3	·	·
SMILES	OX1R antag-1	TAAR1 antagonist	CHO parental Ca	GalR3 antag	OX1R antag-2	TAAR1 agonist	GalR3 conf	HEK-CNG parental
CCCCc1c(C)nc(Nc2ccc(OC)cc2)[nH]c1=O	-13	-18	0	28*	-2	2	-2	0
CCOc1ccc(C2CC(c3cccc(OC)c3OC)n3nnnc3N2)cc1Cl (stereo not drawn)	-18	-7	-21	-3	8	-1	·	·
OC[C@@H]1CN(CCN2CCOCC2)C[C@H](n2cnc3c(NC4CC4)ncnc32)O1	·	4	·	-2	·	3	·	·
CCOC(=O)c1cc2c(=O)n3ccccc3nc2n(CCOC)c1=NC(=O)C(C)(C)C	-27	-10	3	-2	43	4	·	·
COc1ccc(OC)c(CCNC(=O)Cn2nc(C)c3c(C)n(-c4ccc(C)cc4)nc3c2=O)c1	-19	-5	-22	33*	13	5	98*	0
CCCCN(C)CCCNC(=O)c1cccc(N2CCCC2=O)c1	5	6	-1	-2	6	4	·	·
CCOC(=O)c1c(N)nn(C(C)=O)c1-c1ccccc1	-13	5	-12	-1	7	4	·	·
CCN1CC(=O)Nc2cc(S(=O)(=O)N3CCOCC3)ccc21	-2	-13	-2	16*	7	3	-2	0
Cc1cccn2c(=O)c3cc(C(=O)NCc4ccccc4)c(=N)n(CCCN4CCOCC4)c3nc12	·	-21	·	-4	·	0	·	·
N#C/C(=C/c1cccc(O)c1)C(=O)NCc1ccc(Cl)cc1	-16	-20	-21	-6	6	13	·	·
CCN1/C(=C/c2ccc3cc(C)ccc3[n+]2CC)Sc2cc(C)c(C)cc21	·	18	·	51*	·	14	58*	9.7*
COc1ccc(OC)c2[nH]c(=O)c(CCNC(=O)COc3ccccc3)cc12	-29	9	-9	22*	31	15	20*	0
COc1ccc(C)cc1S(=O)(=O)N(CC(=O)Nc1cccc([N+](=O)[O-])c1)c1ccccc1	-6	14	-9	-5	29	4	·	·
O=C(CCC(=O)c1cccs1)OCC(=O)c1ccc(Cl)s1	-1	-8	-9	·	22	-3	1	0
COc1ccc(N2CCN(C3CC(=O)N(Cc4ccccc4)C3=O)CC2)cc1 (stereo not drawn)	-13	-34	-17	-4	14	1	·	·
CCC(C)[C@H]1CN=C(N)N1CCCc1cc(OC)c(OC)c(OC)c1 (stereo partly drawn)	-8	11	-8	0	45	11	·	·
